Source: ChEMBL document CHEMBL1130199, “Differentiation between partial agonists and neutral 5-HT1B antagonists by chemical modulation of 3-[3-(N,N-dimethylamino)propyl]-4-hydroxy- N-[4-(pyridin-4-yl)phenyl]benzamide (GR-55562)” (J Med Chem, 1997)

Assays:
[1] = molecular target: T1, 5-hydroxytryptamine receptor 1A (Homo sapiens, UniProt P08908); experiment: Binding affinity for 5-hydroxytryptamine 1A receptor in HeLa transfected cell type using [3H]8-OH-DPAT as radioligand
T1 sequence (P08908 whole entry): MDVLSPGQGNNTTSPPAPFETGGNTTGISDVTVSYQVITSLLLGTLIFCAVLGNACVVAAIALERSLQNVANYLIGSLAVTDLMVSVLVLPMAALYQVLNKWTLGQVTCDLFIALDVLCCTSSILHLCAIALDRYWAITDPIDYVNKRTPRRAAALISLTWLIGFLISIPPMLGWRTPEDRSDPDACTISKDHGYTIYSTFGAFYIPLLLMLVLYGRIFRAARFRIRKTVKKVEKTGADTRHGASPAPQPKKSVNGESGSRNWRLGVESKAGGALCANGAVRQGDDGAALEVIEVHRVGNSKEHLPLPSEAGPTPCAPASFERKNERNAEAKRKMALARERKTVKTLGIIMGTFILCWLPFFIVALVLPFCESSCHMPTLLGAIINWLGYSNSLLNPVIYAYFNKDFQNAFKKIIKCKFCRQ
Summary of the method: (§1)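 Radioligand binding on membranes from HeLa/HA7 cells (h5-HT1A), transfected Cos-7 cells (h5-HT1D) or C6-glia cells stably transfected with h5-HT1B. Values are mean or mean ± SD of 2–3 independent experiments, each in triplicate.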

[2] = Determined KB value of the compound; type: functional
Summary of the method: (§2)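 Membranes of C6-glia cells stably expressing h5-HT1B were preincubated with zolmitriptan concentration series, with or without antagonist (1 μM or 10 μM), in 20 mM Hepes pH 7.4 containing 30 μM GDP, 100 mM NaCl, 3 mM MgCl2 and 0.2 mM ascorbic acid, 30 min at 25 °C. [35S]GTPγS (500 pM) was then added for 30 min. pA2 was derived from concentration ratios. Mean ± SD of 2–4 experiments, each in triplicate.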

[3] = molecular target: T2, 5-hydroxytryptamine receptor 1B (Homo sapiens, UniProt P28222); experiment: Binding affinity for 5-hydroxytryptamine 1B receptor in C6-glial transfected cell type using [3H]5-CT as radioligand; summary of the method: as §1
[4] = Antagonism of the zolmitriptan-mediated response tested at 1 uM; type: functional; summary of the method: as §2
[5] = molecular target: 5-hydroxytryptamine receptor 1D (Homo sapiens, UniProt P28221); experiment: Binding affinity for 5-hydroxytryptamine 1D receptor in Cos-7 transfected cell type using [3H]5-CT as radioligand; summary of the method: as §1
[6] = molecular target: T2, 5-hydroxytryptamine receptor 1B; experiment: Intrinsic activity for Antagonism of 5-hydroxytryptamine 1B receptor-mediated stimulation of [35S]GTP gamma S binding; type: functional
Summary of the method: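 [35S]GTPγS binding to C6-glia/h5-HT1B membranes (20–120 μg protein) in 20 mM Hepes pH 7.4 with 30 μM GDP, 100 mM NaCl, 3 mM MgCl2 and 0.2 mM ascorbate. Compound was incubated 30 min at 25 °C, then 500 pM [35S]GTPγS was added for 30 min. Emax is given as % of the response to 10 μM 5-HT, and EC50 is relative to each compound's own maximum. Mean ± SD of 2–4 experiments, each in triplicate.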

[7] = molecular target: T2, 5-hydroxytryptamine receptor 1B; experiment: Binding affinity for 5-hydroxytryptamine 1B receptor in C6-glial transfected cell type using [3H]GR-125743 as radioligand; summary of the method: as §1
[8] = Antagonism of the zolmitriptan-mediated response tested at 10 uM; type: functional; summary of the method: as §2

Sequence of 5-hydroxytryptamine receptor 1D (P28221 whole entry): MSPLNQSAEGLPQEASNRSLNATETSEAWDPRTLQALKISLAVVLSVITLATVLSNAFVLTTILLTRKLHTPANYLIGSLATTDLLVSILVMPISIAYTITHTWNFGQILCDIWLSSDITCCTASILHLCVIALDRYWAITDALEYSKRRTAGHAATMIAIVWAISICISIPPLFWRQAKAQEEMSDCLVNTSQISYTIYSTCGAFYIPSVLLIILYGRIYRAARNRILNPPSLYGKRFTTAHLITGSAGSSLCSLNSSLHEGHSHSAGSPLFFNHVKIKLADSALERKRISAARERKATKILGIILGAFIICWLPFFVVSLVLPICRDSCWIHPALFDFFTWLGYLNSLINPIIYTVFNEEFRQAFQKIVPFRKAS
T2 sequence (P28222 whole entry): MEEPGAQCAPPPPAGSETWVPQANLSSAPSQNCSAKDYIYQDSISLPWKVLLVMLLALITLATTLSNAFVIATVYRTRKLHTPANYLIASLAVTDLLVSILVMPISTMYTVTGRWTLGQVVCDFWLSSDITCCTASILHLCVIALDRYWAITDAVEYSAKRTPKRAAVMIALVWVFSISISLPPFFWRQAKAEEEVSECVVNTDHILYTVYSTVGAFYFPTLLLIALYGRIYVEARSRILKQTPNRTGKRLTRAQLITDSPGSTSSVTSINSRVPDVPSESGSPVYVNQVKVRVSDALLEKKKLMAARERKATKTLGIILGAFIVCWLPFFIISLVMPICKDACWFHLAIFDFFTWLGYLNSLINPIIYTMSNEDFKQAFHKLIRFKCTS

| SMILES | Ki [1] [nM] | Ki [3] [nM] | EC50 [4] [nM] | Ki [5] [nM] | Activity [6] | Ki [7] [nM] | EC50 [8] [nM] | Kb [2] [nM] |
| --- | --- | --- | --- | --- | --- | --- | --- | --- |
| COc1ccc(C(=O)Nc2ccc(-c3ccncc3)cc2)cc1C=CCN(C)C | 633 | 19 | 3300 | 169 | 2.3 | 6.1 |  | 19.4 |
| COc1ccc(C(=O)Nc2ccc(-c3ccncc3)cc2)cc1/C=C/CN(C)C | > 1000 | 13.6 |  | 560 | 23 | 18.8 | 4300 |  |
| CN(C)CCCc1cc(C(=O)Nc2ccc(-c3ccncc3)cc2)ccc1O [GR-55562] | 842 | 12.1 | 3000 | 700 | -3.7 | 14 |  | 21.3 |

Continued, in another order:

| Ki [1] [nM] | Ki [3] [nM] | EC50 [4] [nM] | Ki [5] [nM] | Activity [6] | Ki [7] [nM] | EC50 [8] [nM] | SMILES | Kb [2] [nM] |
| --- | --- | --- | --- | --- | --- | --- | --- | --- |
| > 1000 | 16.2 |  | 1200 | 32.3 | 22.3 | 837 | COc1ccc(C(=O)Nc2ccc(-c3ccncc3)cc2)cc1C#CCN(C)C |  |
| > 1000 | 70.1 | 2850 | 540 | 4 | 15.4 |  | COc1ccc(C(=O)Nc2ccc(-c3ccncc3)cc2)cc1CCCN(C)C | 22.7 |
